Measurements published in ChEMBL document CHEMBL4680175, “Sulfonamide-based ring-fused analogues for CAN508 as novel carbonic anhydrase inhibitors endowed with antitumor activity: Design, synthesis, and in vitro biological evaluation” (Eur J Med Chem, 2020).
Active and inactive are the calls of the source. The rule behind the calls is not given here.

Key:
[1] = system: IGROV-1; assay: Antitumor activity against human IGROV1 cells assessed as cell growth inhibition at 10 uM incubated for 48 hrs by sulforhodamine B assay; type: functional; conditions: read-out: GI
Summary of the method: (§1)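 NCI Drug Evaluation Branch protocol: primary single-dose screen at 10 μM across a 57-line human cancer panel. Drug exposure is 48 h. Cell growth and viability are read by sulforhodamine B assay. Data are given as a mean graph of percent growth of treated cells and reported as percentage growth inhibition (GI%).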

[2] = system: SK-MEL-5; assay: Antitumor activity against human SK-MEL-5 cells assessed as cell growth inhibition at 10 uM incubated for 48 hrs by sulforhodamine B assay; type: functional; conditions: read-out: GI; summary of the method: as §1
[3] = system: NCI/ADR-RES; assay: Antitumor activity against human NCI/ADR-RES cells assessed as cell growth inhibition at 10 uM incubated for 48 hrs by sulforhodamine B assay; type: functional, cell-based; summary of the method: as §1
[4] = biological target: Cyclin-dependent kinase 2/cyclin E1 (Homo sapiens, UniProt P24941); assay: Inhibition of CDK2/cyclin E (unknown origin) expressed in baculovirus infected Sf21 insect cells using histone H1 as substrate in presence of [gamma33P]ATP
[5] = system: SK-MEL-2; assay: Antitumor activity against human SK-MEL-2 cells assessed as cell growth inhibition at 10 uM incubated for 48 hrs by sulforhodamine B assay; type: functional; conditions: read-out: GI; summary of the method: as §1
[6] = system: HOP-62; assay: Antitumor activity against human HOP62 cells assessed as cell growth inhibition at 10 uM incubated for 48 hrs by sulforhodamine B assay; type: functional; conditions: read-out: GI; summary of the method: as §1
[7] = system: UO-31; assay: Antitumor activity against human UO-31 cells assessed as cell growth inhibition at 10 uM incubated for 48 hrs by sulforhodamine B assay; type: functional; conditions: read-out: GI
Summary of the method: (§2)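 NCI one-dose screen: 57-cell-line panel exposed at 10 μM for 48 h, Drug Evaluation Branch protocol. Growth and viability read by sulforhodamine B; data given as percent growth inhibition from the mean-graph of percent growth of treated cells.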

[8] = biological target: Carbonic anhydrase 12 (Homo sapiens, UniProt O43570); assay: Inhibition of recombinant human carbonic anhydrase 12 preincubated with enzyme for 15 mins by phenol red dye based stopped flow CO2 hydrase assay
[9] = system: KM12; assay: Antitumor activity against human KM12 cells assessed as cell growth inhibition at 10 uM incubated for 48 hrs by sulforhodamine B assay; type: functional; conditions: read-out: GI; summary of the method: as §1
[10] = biological target: Carbonic anhydrase 1 (Homo sapiens, UniProt P00915); assay: Inhibition of recombinant human carbonic anhydrase 1 preincubated with enzyme for 15 mins by phenol red dye based stopped flow CO2 hydrase assay
[11] = system: SNB-75; assay: Antitumor activity against human SNB-75 cells assessed as cell growth inhibition at 10 uM incubated for 48 hrs by sulforhodamine B assay; type: functional; conditions: read-out: GI; summary of the method: as §2
[12] = system: NCI-H522; assay: Antitumor activity against human NCI-H522 cells assessed as cell growth inhibition at 10 uM incubated for 48 hrs by sulforhodamine B assay; type: functional; conditions: read-out: GI; summary of the method: as §1
[13] = system: RPMI-8226; assay: Antitumor activity against human RPMI8226 cells assessed as cell growth inhibition at 10 uM incubated for 48 hrs by sulforhodamine B assay; type: functional; conditions: read-out: GI; summary of the method: as §1
[14] = system: OVCAR-3; assay: Antitumor activity against human OVCAR-3 cells assessed as cell growth inhibition at 10 uM incubated for 48 hrs by sulforhodamine B assay; type: functional; conditions: read-out: GI; summary of the method: as §1
[15] = system: T47D; assay: Antitumor activity against human T-47D cells assessed as cell growth inhibition at 10 uM incubated for 48 hrs by sulforhodamine B assay; type: functional; conditions: read-out: GI; summary of the method: as §2
[16] = system: SF-539; assay: Antitumor activity against human SF539 cells assessed as cell growth inhibition at 10 uM incubated for 48 hrs by sulforhodamine B assay; type: functional; conditions: read-out: GI; summary of the method: as §1
[17] = system: DU-145; assay: Antitumor activity against human DU-145 cells assessed as cell growth inhibition at 10 uM incubated for 48 hrs by sulforhodamine B assay; type: functional; conditions: read-out: GI; summary of the method: as §1
[18] = system: K562; assay: Antitumor activity against human K562 cells assessed as cell growth inhibition at 10 uM incubated for 48 hrs by sulforhodamine B assay; type: functional; conditions: read-out: GI; summary of the method: as §1
[19] = biological target: CDK9/cyclin T1 (Homo sapiens, UniProt P50750); assay: Inhibition of human full-length N-terminal GST/His6-tagged CDK9 (1 to 372 residues)/His6-tagged Cyclin-T1 (1 to 726 residues) expressed in sf9 cells using (YSPTSPS)2KK peptide as substrate in presence of [gamma33P]ATP
[20] = system: U-251; assay: Antitumor activity against human U251 cells assessed as cell growth inhibition at 10 uM incubated for 48 hrs by sulforhodamine B assay; type: functional; conditions: read-out: GI; summary of the method: as §2
[21] = system: HCT-116; assay: Antitumor activity against human HCT116 cells assessed as cell growth inhibition at 10 uM incubated for 48 hrs by sulforhodamine B assay; type: functional; conditions: read-out: GI; summary of the method: as §1
[22] = system: NCI-H226; assay: Antitumor activity against human NCI-H226 assessed as cell growth inhibition at 10 uM incubated for 48 hrs by sulforhodamine B assay; type: functional; conditions: read-out: GI; summary of the method: as §1
[23] = system: RXF 393; assay: Antitumor activity against human RXF 393 cells assessed as cell growth inhibition at 10 uM incubated for 48 hrs by sulforhodamine B assay; type: functional; conditions: read-out: GI; summary of the method: as §1
[24] = biological target: Carbonic anhydrase 2 (Homo sapiens, UniProt P00918); assay: Inhibition of recombinant human carbonic anhydrase 2 preincubated with enzyme for 15 mins by phenol red dye based stopped flow CO2 hydrase assay
[25] = system: OVCAR-8; assay: Antitumor activity against human OVCAR-8 cells assessed as cell growth inhibition at 10 uM incubated for 48 hrs by sulforhodamine B assay; type: functional; conditions: read-out: GI; summary of the method: as §1
[26] = system: MOLT-4; assay: Antitumor activity against human MOLT4 cells assessed as cell growth inhibition at 10 uM incubated for 48 hrs by sulforhodamine B assay; type: functional; conditions: read-out: GI; summary of the method: as §1
[27] = system: SN12C; assay: Antitumor activity against human SN12C cells assessed as cell growth inhibition at 10 uM incubated for 48 hrs by sulforhodamine B assay; type: functional; conditions: read-out: GI; summary of the method: as §1
[28] = system: CCRF-CEM; assay: Antitumor activity against human CCRF-CEM cells assessed as cell growth inhibition at 10 uM incubated for 48 hrs by sulforhodamine B assay; type: functional; conditions: read-out: GI; summary of the method: as §1
[29] = system: MDA-MB-231; assay: Antitumor activity against human MDA-MB-231/ATCC cells assessed as cell growth inhibition at 10 uM incubated for 48 hrs by sulforhodamine B assay; type: functional; conditions: read-out: GI; summary of the method: as §1
[30] = system: BT-549; assay: Antitumor activity against human BT-549 cells assessed as cell growth inhibition at 10 uM incubated for 48 hrs by sulforhodamine B assay; type: functional; conditions: read-out: GI; summary of the method: as §1
[31] = system: PC-3; assay: Antitumor activity against human PC-3 cells assessed as cell growth inhibition at 10 uM incubated for 48 hrs by sulforhodamine B assay; type: functional; conditions: read-out: GI; summary of the method: as §1
[32] = system: SF-268; assay: Antitumor activity against human SF268 cells assessed as cell growth inhibition at 10 uM incubated for 48 hrs by sulforhodamine B assay; type: functional; conditions: read-out: GI; summary of the method: as §1
[33] = biological target: Carbonic anhydrase 9 (Homo sapiens, UniProt Q16790); assay: Inhibition of recombinant human carbonic anhydrase 9 preincubated with enzyme for 15 mins by phenol red dye based stopped flow CO2 hydrase assay
[34] = system: NCI-H322M; assay: Antitumor activity against human NCI-H322M cells assessed as cell growth inhibition at 10 uM incubated for 48 hrs by sulforhodamine B assay; type: functional; conditions: read-out: GI; summary of the method: as §1
[35] = system: LOX IMVI; assay: Antitumor activity against human LOX IMVI cells assessed as cell growth inhibition at 10 uM incubated for 48 hrs by sulforhodamine B assay; type: functional; conditions: read-out: GI; summary of the method: as §1
[36] = system: MDA-MB-468; assay: Antitumor activity against human MDA-MB-468 cells assessed as cell growth inhibition at 10 uM incubated for 48 hrs by sulforhodamine B assay; type: functional; conditions: read-out: GI; summary of the method: as §1
[37] = system: MCF7; assay: Antitumor activity against human MCF7 cells assessed as cell growth inhibition at 10 uM incubated for 48 hrs by sulforhodamine B assay; type: functional; conditions: read-out: GI; summary of the method: as §1

Sequence of Carbonic anhydrase 12 (O43570 whole entry): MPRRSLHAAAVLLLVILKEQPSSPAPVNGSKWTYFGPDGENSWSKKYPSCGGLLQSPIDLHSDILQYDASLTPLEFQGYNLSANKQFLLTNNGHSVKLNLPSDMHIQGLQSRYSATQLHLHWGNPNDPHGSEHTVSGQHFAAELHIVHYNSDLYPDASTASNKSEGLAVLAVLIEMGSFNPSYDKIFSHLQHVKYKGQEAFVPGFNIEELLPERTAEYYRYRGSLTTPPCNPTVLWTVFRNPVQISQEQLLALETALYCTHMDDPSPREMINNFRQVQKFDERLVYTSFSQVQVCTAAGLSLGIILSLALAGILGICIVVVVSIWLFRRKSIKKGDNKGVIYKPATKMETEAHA
Sequence of CDK9/cyclin T1 (O60563 whole entry, the tested form may be a part): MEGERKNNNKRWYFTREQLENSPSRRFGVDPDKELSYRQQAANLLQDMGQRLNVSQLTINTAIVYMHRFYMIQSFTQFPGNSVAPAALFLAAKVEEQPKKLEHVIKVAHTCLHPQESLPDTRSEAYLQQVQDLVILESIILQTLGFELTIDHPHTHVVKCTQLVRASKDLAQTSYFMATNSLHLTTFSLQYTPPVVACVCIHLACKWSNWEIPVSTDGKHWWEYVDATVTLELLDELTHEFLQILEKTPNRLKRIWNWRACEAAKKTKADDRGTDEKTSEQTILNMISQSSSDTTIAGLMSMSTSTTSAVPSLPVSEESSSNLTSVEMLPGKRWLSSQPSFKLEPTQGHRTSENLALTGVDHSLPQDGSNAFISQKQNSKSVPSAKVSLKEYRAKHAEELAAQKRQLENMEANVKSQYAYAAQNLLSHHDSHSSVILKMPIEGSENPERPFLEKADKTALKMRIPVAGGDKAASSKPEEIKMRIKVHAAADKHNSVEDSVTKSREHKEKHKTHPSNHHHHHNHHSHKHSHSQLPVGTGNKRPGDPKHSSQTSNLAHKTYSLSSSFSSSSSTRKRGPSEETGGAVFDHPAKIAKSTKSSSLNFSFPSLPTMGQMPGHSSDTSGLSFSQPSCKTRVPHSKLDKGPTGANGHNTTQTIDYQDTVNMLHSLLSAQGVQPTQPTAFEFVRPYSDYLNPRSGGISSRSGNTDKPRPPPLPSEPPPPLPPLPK
Sequence of CDK9/cyclin T1 (P50750 whole entry, the tested form may be a part): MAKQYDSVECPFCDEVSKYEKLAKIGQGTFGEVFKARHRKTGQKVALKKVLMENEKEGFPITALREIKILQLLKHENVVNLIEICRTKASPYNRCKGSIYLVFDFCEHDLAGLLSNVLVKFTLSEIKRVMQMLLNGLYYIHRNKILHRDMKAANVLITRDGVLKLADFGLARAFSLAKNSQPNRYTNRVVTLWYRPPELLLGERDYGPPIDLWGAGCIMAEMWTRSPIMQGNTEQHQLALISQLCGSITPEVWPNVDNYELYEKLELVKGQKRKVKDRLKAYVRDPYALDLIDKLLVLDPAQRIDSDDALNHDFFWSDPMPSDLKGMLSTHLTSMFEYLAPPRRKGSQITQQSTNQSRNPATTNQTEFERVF
Sequence of Carbonic anhydrase 1 (P00915 whole entry): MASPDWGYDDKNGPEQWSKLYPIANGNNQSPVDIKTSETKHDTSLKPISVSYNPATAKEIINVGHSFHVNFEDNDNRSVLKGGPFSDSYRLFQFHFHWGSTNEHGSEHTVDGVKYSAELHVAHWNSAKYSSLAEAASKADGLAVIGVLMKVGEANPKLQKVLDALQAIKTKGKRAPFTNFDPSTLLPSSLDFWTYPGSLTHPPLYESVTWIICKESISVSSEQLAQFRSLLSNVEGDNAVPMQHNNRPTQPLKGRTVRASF

Row | Compound | inhibition of growth at 10 µM [1] | inhibition of growth at 10 µM [2] | Activity [3] | IC50 [4] | inhibition of growth at 10 µM [5] | inhibition of growth at 10 µM [6] | inhibition of growth at 10 µM [7] | Ki [8] | inhibition of growth at 10 µM [9] | Ki [10] | inhibition of growth at 10 µM [11] | inhibition of growth at 10 µM [12] | inhibition of growth at 10 µM [13] | inhibition of growth at 10 µM [14] | inhibition of growth at 10 µM [15] | inhibition of growth at 10 µM [16] | inhibition of growth at 10 µM [17] | inhibition of growth at 10 µM [18] | IC50 [19] | inhibition of growth at 10 µM [20] | also measured
1 | Cc1ccc(-c2cn3nc(N)c(/N=N/c4ccc(S(N)(=O)=O)cc4)c3[nH]2)cc1 | 80% | 51% | inactive | 20300 nM | 57% | 39% | 77% | 27.7 nM | 46% | 1200 nM | 66% | 57% | 60% | 36% | 39% | 56% | 52% | 48% | > 12500 nM | 44% | inhibition of growth at 10 µM [21]: 62%; inhibition of growth at 10 µM [22]: 27%; inhibition of growth at 10 µM [23]: 56%; Ki [24]: 99.7 nM; inhibition of growth at 10 µM [25]: 47%; inhibition of growth at 10 µM [26]: 55%; inhibition of growth at 10 µM [27]: 63%; inhibition of growth at 10 µM [28]: 54%; inhibition of growth at 10 µM [29]: 42%; inhibition of growth at 10 µM [30]: 33%; inhibition of growth at 10 µM [31]: 43%; inhibition of growth at 10 µM [32]: 49%; Ki [33]: 9.4 nM; inhibition of growth at 10 µM [34]: 69%; inhibition of growth at 10 µM [35]: 70%; inhibition of growth at 10 µM [36]: 48%
2 | Nc1nn2cc(-c3ccccc3)[nH]c2c1/N=N/c1ccc(S(N)(=O)=O)cc1 | 85% | 73% | inactive | > 25000 nM | 68% | 58% | 81% | 30.6 nM | 67% | 957 nM | 99% | 69% | 94% | 53% | 57% | 80% | 57% | 67% | > 25000 nM | 61% | inhibition of growth at 10 µM [37]: 54%; inhibition of growth at 10 µM [21]: 77%; inhibition of growth at 10 µM [22]: 47%; inhibition of growth at 10 µM [23]: 93%; Ki [24]: 75.4 nM; inhibition of growth at 10 µM [25]: 63%; inhibition of growth at 10 µM [26]: 86%; inhibition of growth at 10 µM [27]: 80%; inhibition of growth at 10 µM [28]: 80%; inhibition of growth at 10 µM [29]: 80%; inhibition of growth at 10 µM [30]: 41%; inhibition of growth at 10 µM [31]: 68%; inhibition of growth at 10 µM [32]: 63%; Ki [33]: 38.1 nM; inhibition of growth at 10 µM [34]: 63%; inhibition of growth at 10 µM [35]: 83%; inhibition of growth at 10 µM [36]: 67%
